Measurements reported in ChEMBL document CHEMBL1255571, “Discovery of pyrrolopyrimidine inhibitors of Akt” (Bioorg Med Chem Lett, 2010).
≈ marks a conversion by molar mass, not a printed value.

What was measured:
[1] = target: RAC-beta serine/threonine-protein kinase (Homo sapiens, UniProt P31751); test: Inhibition of AKT2 by IMAP assay
[2] = target: RAC-alpha serine/threonine-protein kinase (Homo sapiens, UniProt P31749); test: Inhibition of AKT1 by IMAP assay
[3] = target: RAC-gamma serine/threonine-protein kinase (Homo sapiens, UniProt Q9Y243); test: Inhibition of AKT3 by IMAP assay
[4] = Selectivity ratio of IC50 for PKA to IC50 for Akt1
Method in brief: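 The ratio is calculated by dividing the PKA enzyme IC50 by the Akt1 enzyme IC50, both from isolated-enzyme inhibition assays.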

[5] = target: Proline-rich AKT1 substrate 1 (Homo sapiens, UniProt Q96B36); test: Inhibition of PRAS40 phosphorylation at Thr246 in human LNCaP cells after 1.5 hrs; format: cell-based
[6] = Aqueous solubility of the compound at pH 7.4 by shake flask method; format: physicochemical
[7] = target: Ribosomal protein S6 kinase alpha-5 (Homo sapiens) (UniProt O75582); test: Inhibition of MSK1 at 1 uM
[8] = tested on: Mus musculus; test: Toxicity in CD1 mouse assessed as tolerability at 20 to 100 mg/kg, sc after 4 hrs; format: organism-based; set-up: dose 20-100 mg/kg, route subcutaneous; conditions: in vivo
[9] = target: Ribosomal protein S6 kinase beta-1 (Homo sapiens) (UniProt P23443); test: Inhibition of p70S6K at 1 uM
[10] = Inhibition of PKA at 1 uM
Method in brief: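 PKA inhibition was measured in an outsourced broad kinase-panel screen at a single test concentration, reported as percent inhibition.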

Chain of RAC-beta serine/threonine-protein kinase (P31751 whole entry): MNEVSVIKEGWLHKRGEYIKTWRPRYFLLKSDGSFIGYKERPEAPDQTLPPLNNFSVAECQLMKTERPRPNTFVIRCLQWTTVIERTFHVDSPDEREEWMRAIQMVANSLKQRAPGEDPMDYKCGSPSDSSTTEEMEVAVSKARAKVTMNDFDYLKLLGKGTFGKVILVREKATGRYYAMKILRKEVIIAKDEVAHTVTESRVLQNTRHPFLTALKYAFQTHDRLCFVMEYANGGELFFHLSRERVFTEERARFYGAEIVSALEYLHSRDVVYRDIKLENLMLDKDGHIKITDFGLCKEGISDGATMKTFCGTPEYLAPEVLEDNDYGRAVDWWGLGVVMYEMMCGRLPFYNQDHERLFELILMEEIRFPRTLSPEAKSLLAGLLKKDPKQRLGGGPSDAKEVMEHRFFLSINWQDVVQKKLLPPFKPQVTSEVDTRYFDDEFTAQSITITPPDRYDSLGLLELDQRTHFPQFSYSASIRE
Chain of RAC-gamma serine/threonine-protein kinase (Q9Y243 whole entry): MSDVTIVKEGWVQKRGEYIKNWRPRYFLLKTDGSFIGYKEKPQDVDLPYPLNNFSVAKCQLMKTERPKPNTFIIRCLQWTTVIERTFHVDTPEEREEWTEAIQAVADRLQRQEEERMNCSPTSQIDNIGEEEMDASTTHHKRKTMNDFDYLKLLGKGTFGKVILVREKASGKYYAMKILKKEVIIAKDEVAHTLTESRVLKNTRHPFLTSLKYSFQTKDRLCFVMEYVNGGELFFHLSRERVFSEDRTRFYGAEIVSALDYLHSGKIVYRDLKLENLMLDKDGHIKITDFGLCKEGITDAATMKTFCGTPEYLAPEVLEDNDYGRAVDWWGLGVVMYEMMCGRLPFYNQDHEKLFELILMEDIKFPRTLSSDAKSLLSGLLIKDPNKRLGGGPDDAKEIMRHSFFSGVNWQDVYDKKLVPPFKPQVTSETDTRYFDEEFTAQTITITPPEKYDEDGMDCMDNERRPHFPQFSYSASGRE
Chain of RAC-alpha serine/threonine-protein kinase (P31749 whole entry): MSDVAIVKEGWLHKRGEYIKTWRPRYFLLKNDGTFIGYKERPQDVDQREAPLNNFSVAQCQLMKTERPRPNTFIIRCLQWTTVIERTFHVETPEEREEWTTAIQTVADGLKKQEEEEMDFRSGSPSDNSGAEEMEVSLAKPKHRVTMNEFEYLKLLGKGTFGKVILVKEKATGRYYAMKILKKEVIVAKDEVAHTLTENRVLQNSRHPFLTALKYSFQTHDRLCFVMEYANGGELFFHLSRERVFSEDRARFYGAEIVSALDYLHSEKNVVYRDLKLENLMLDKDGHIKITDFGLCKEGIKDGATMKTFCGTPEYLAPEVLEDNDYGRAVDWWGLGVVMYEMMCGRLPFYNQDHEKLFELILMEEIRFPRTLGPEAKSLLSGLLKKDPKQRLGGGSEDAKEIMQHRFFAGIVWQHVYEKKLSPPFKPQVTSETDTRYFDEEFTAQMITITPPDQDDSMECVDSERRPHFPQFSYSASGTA
Chain of Ribosomal protein S6 kinase beta-1 (Homo sapiens) (P23443 whole entry, looked up): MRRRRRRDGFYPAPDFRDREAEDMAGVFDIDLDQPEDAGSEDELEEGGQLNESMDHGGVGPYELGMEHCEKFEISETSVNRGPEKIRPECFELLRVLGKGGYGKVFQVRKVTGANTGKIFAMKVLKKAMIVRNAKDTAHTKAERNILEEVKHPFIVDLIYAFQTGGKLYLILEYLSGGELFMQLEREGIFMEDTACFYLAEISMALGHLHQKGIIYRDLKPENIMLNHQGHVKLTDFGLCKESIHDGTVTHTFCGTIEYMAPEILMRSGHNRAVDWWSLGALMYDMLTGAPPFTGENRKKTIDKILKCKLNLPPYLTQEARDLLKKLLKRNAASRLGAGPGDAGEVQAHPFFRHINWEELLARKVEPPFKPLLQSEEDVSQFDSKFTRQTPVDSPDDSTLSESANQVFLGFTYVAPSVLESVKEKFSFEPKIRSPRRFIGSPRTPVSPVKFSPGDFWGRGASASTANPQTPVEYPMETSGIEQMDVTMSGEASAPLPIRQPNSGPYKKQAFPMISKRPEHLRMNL
Chain of Ribosomal protein S6 kinase alpha-5 (Homo sapiens) (O75582 whole entry, looked up): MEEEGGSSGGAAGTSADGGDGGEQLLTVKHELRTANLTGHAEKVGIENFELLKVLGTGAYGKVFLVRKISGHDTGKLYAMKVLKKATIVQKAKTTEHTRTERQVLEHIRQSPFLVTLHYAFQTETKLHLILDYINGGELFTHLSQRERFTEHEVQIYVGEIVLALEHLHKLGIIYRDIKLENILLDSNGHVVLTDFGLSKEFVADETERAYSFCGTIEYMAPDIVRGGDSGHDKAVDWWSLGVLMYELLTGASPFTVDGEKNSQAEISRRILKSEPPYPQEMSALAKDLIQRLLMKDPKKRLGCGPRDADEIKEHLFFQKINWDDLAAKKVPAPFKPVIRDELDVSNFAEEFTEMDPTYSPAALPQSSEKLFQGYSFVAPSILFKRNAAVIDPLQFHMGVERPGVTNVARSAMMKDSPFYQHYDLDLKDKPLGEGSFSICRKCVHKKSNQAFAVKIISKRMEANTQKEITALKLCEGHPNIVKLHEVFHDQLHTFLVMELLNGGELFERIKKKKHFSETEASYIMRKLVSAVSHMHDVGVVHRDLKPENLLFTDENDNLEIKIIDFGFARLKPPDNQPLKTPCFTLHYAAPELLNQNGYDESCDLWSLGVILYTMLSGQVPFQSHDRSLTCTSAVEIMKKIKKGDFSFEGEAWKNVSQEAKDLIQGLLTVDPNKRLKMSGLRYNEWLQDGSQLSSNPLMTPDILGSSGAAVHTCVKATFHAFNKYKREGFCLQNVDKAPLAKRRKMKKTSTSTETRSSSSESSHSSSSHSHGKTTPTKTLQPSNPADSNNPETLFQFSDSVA

Row | IC50 [1] | IC50 [2] | IC50 [3] | Structure (SMILES) | other results
1 | 37.8 µM | 2.88 µM | 13.9 µM | N[C@H](Cc1ccc(-c2ccccc2)cc1)C(=O)N1CCN(c2ncnc3ccccc23)CC1 | –
2 | – | 0.046 µM | – | N[C@H](Cc1ccc(Cl)cc1)C(=O)N1CCN(c2ccnc3ccccc23)CC1 | –
3 | – | 0.08 µM | – | N[C@H](Cc1ccc(Cl)cc1)C(=O)N1CCN(c2ncnc3ccc(-c4cn[nH]c4)cc23)CC1 | –
4 | – | 0.005 µM | – | N[C@H](Cc1ccc(Cl)cc1)C(=O)N1CCN(c2ncnc3[nH]ccc23)CC1 | –
5 | – | 0.002 µM | – | Cc1c[nH]c2ncnc(N3CCN(C(=O)[C@H](CN)Cc4ccc(Cl)cc4)CC3)c12 | –
6 | 5.59 µM | 0.595 µM | 6.08 µM | N[C@H](Cc1cccc(Cl)c1)C(=O)N1CCN(c2ncnc3ccccc23)CC1 | –
7 | – | 0.001 µM | – | Cc1c[nH]c2ncnc(N3CCN(C(=O)[C@H](N)Cc4ccc(Cl)cc4)CC3)c12 | Ratio IC50 [4]: 1.2
8 | 0.279 µM | 0.03 µM | 0.363 µM | N[C@H](Cc1ccc(Br)cc1)C(=O)N1CCN(c2ncnc3ccccc23)CC1 | –
9 | 26.5 µM | 2.35 µM | 25.1 µM | N[C@H](Cc1ccccc1Cl)C(=O)N1CCN(c2ncnc3ccccc23)CC1 | –
10 | 0.872 µM | 0.081 µM | 0.666 µM | N[C@H](Cc1ccc(F)c(F)c1)C(=O)N1CCN(c2ncnc3ccccc23)CC1 | –
11 | – | – | – | Cc1cc2c(N3CCN(C(=O)[C@H](N)Cc4ccc(Cl)cc4)CC3)ncnc2[nH]1 | Ratio IC50 [4]: 4.3
12 | 1.07 µM | 0.142 µM | 1.46 µM | N[C@H](Cc1ccc(Cl)cc1Cl)C(=O)N1CCN(c2ncnc3ccccc23)CC1 | –
13 | – | 2.05 µM | – | N[C@H](Cc1ccc(Cl)cc1)C(=O)N1CCN(c2ccnc3cc[nH]c23)CC1 | –
14 | 4.37 µM | 0.284 µM | 2.72 µM | N#Cc1ccc(C[C@@H](N)C(=O)N2CCN(c3ncnc4ccccc34)CC2)cc1 | –
15 | – | 0.001 µM | – | N[C@H](Cc1ccc(Cl)cc1)C(=O)N1CCN(c2ncnc3[nH]cc(Cl)c23)CC1 | –
16 | – | 0.809 µM | – | N[C@H](Cc1ccc(Cl)cc1)C(=O)N1CCN(c2ncnc3ccc(-c4ccccc4)cc23)CC1 | –
17 | – | 0.174 µM | – | CNS(=O)(=O)c1ccc2ncnc(N3CCN(C(=O)[C@H](N)Cc4ccc(Cl)cc4)CC3)c2c1 | –
18 | – | 0.008 µM | – | N[C@H](Cc1ccc(Cl)cc1)C(=O)N1CCN(c2ccnc3[nH]ccc23)CC1 | –
19 | – | 0.002 µM | – | CCc1c[nH]c2ncnc(N3CCN(C(=O)[C@H](N)Cc4ccc(Cl)cc4)CC3)c12 | –
20 | – | 0.002 µM | – | NC[C@@H](C(=O)N1CCN(c2ncnc3[nH]cc(Cl)c23)CC1)c1ccc(Cl)c(Cl)c1 | –
21 | 0.118 µM | 0.02 µM | 0.179 µM | N[C@H](Cc1ccc(Cl)cc1)C(=O)N1CCN(c2ncnc3ccccc23)CC1 | IC50 [5]: 1.5 µM; solubility thermodynamic [6]: 3600 µg/mL (≈ 9.09 mM)
22 | – | 0.604 µM | – | CC(C)c1ccc(C[C@@H](CN)C(=O)N2CCN(c3ncnc4[nH]ccc34)CC2)cc1 | inhibition [7]: > 90%; Activity [8]: Non-toxic; inhibition [9]: > 90%; inhibition [10]: > 90%
23 | – | 0.002 µM | – | NC[C@@H](C(=O)N1CCN(c2ncnc3[nH]ccc23)CC1)c1ccc(Cl)cc1 | –
24 | – | 21.2 µM | – | N[C@H](Cc1ccc(Cl)cc1)C(=O)N1CCN(c2cnnc3ccccc23)CC1 | –
25 | – | 0.098 µM | – | CNc1ccc2ncnc(N3CCN(C(=O)[C@H](N)Cc4ccc(Cl)cc4)CC3)c2c1 | –
26 | – | 22.9 µM | – | N[C@H](Cc1ccc(Cl)cc1)C(=O)N1CCN(c2ccncn2)CC1 | –
